From ChEMBL document CHEMBL4033799, “Stable and Long-Lasting, Novel Bicyclic Peptide Plasma Kallikrein Inhibitors for the Treatment of Diabetic Macular Edema” (J Med Chem, 2018)

Legend:
[1] = Half life in New Zealand white rabbit eye at 2 mg/ml, administered via ivt injection by HPLC analysis; type: ADME, tissue-based, Oryctolagus cuniculus; settings: topical or ocular
Summary of the method: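 Male New Zealand White rabbits (10 weeks old, ~2 kg) received one 50 μL intravitreal injection per eye of peptide at 2 mg/mL in 50 mM sodium phosphate, pH 7.2. Animals were sacrificed at 15 min, 1, 4, 8, 24, 48 and 96 h (3 per time point). Whole vitreous was homogenized, clarified, 0.2 μm filtered and assayed by LC-MS/MS, with a lower limit of detection of 1 ng/mL in vitreous.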

[2] = target: Granzyme B (Homo sapiens, UniProt P10144); test: Inhibition of recombinant human Granzyme B (21 to 247 residues) using […] Ac-IEPD-pNA peptide as substrate […]
Summary of the method: (§1)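 Panel of human serine proteases. Substrates and assay conditions followed each supplier's recommendations. Peptides were first screened at 50 μM. Where inhibition was detectable, hydrolytic activity was measured across a range of peptide concentrations. Ki was obtained by fitting to the tight-binding inhibitor rate equation.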

[3] = target: Coagulation factor X (Homo sapiens, UniProt P00742); test: Inhibition of recombinant human C-terminal 10His-tagged factor Xa (24 to 488 residues) expressed in baculovirus derived insect sf21 cells using fluorogenic Mca-RPKPVE-Nval-WRK(Dnp)-NH2 peptide as substrate by fluorescence based assay
Summary of the method: (§2)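 Human serine proteases were assayed with substrates and conditions set by each supplier's recommendations. Peptides were first screened at 50 μM. Where inhibition was detected, Ki was determined from activity across peptide concentrations using a tight-binding rate equation.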

[4] = target: T1, Suppressor of tumorigenicity 14 protein (Homo sapiens, UniProt Q9Y5Y6); test: Inhibition of recombinant human N-terminal 6His-tagged matriptase catalytic domain (596 to 855 residues) expressed in Escherichia coli using fluorogenic Boc-QAR-AMC peptide as substrate after 5 mins by fluorescence based assay; summary of the method: as §1
T1 sequence (Q9Y5Y6 whole entry): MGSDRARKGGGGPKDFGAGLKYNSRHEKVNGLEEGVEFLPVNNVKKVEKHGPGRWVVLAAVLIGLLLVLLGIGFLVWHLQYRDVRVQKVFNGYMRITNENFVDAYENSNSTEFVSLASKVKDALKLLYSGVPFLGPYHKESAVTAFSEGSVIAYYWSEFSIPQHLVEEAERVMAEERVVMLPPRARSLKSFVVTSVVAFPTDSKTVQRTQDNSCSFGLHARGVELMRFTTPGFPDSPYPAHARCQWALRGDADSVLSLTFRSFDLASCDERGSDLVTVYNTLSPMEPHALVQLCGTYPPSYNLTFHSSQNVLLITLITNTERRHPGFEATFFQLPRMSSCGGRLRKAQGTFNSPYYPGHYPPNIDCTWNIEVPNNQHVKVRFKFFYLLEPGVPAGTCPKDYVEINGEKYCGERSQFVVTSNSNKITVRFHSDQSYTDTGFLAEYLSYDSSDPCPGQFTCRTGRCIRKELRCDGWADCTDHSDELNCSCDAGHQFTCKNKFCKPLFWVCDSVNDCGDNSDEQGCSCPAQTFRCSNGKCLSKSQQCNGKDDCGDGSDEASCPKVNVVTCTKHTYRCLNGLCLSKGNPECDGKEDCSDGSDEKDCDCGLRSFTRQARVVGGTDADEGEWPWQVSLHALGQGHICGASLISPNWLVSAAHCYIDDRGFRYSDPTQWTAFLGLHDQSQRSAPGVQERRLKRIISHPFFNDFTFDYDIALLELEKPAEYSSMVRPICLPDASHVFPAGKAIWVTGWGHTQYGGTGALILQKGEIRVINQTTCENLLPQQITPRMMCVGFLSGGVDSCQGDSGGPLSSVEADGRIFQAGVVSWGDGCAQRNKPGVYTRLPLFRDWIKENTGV

[5] = target: Vitamin K-dependent protein C (Homo sapiens, UniProt P04070); test: Inhibition of human activated protein C by fluorescence based assay; summary of the method: as §2
[6] = target: T2, Cathepsin G (Homo sapiens, UniProt P08311); test: Inhibition of recombinant human Cathepsin-G; summary of the method: as §1
T2 sequence (P08311 whole entry): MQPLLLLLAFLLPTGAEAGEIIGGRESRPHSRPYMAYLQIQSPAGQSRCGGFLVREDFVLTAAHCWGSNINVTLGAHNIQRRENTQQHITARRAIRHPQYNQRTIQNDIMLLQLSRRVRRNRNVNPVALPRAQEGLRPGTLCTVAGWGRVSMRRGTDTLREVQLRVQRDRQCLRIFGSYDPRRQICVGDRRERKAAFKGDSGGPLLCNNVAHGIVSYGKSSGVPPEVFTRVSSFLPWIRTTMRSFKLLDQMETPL

[7] = target: T3, Kallikrein-2 (Homo sapiens, UniProt P20151); test: Inhibition of recombinant human C-terminal 10His-tagged KLK2 (1 to 261 residues) expressed in mouse NS0 cells using fluorogenic PFR-AMC peptide as substrate after 5 mins by fluorescence based assay; summary of the method: as §2
T3 sequence (P20151 whole entry): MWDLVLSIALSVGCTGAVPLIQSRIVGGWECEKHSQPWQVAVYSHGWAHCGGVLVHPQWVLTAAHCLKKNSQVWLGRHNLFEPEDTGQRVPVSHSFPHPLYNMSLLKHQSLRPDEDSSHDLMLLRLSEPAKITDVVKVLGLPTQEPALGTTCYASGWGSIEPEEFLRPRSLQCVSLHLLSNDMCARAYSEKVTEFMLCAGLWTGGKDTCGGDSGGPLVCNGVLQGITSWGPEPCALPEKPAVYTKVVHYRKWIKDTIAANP

[8] = target: Kallikrein-6 (Homo sapiens, UniProt Q92876); test: Inhibition of recombinant human C-terminal His-tagged KLK6 isoform 1 (1 to 244 residues) expressed in HEK293 cells using fluorogenic Boc-QARAMC peptide as substrate by fluorescence based assay; summary of the method: as §2
[9] = Half life in Sprague-Dawley rat at 5 mg/kg, iv by LC-MS/MS analysis; type: ADME, organism-based; settings: in vivo
Summary of the method: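 Groups of 2 male Sprague-Dawley rats were dosed IV at 5 mg/kg. Serial tail-vein blood was drawn into EDTA at 5–240 min, and plasma peptide was quantified by LC-MS/MS against 16–4000 ng/mL calibration lines in rat plasma. AUC was calculated by the trapezoidal method.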

[10] = Volume of distribution at steady state in Sprague-Dawley rat at 5 mg/kg, iv measured up to 240 mins post dose by LC-MS/MS analysis; type: ADME, organism-based; settings: in vivo, read-out: Vdss
Summary of the method: (§3)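 Male Sprague-Dawley rats, 2 per group, given 5 mg/kg intravenously. Blood sampled through tail-vein cannulae at 5, 10, 20, 30, 60, 120, 180 and 240 min into EDTA tubes and spun to plasma.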

[11] = Half life in human vitreous humor at 1 uM measured up to 24 hrs by LC-MS/MS analysis; type: ADME, tissue-based
Summary of the method: (§4)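 Peptide from a 0.16 mM DMSO stock was added to human, rat or mouse plasma (final 4 μM) or to homogenized human vitreous (final 1 μM), with internal standard. Samples were incubated at 37 °C for up to 24 h and extracted with water/acetonitrile/methanol 1:3:3.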

[12] = Half life in human plasma at 4 uM measured up to 24 hrs by LC-MS/MS analysis; type: ADME, cell-free; summary of the method: as §4
[13] = Half life in mouse plasma at 4 uM measured up to 24 hrs by LC-MS/MS analysis; type: ADME, cell-free; summary of the method: as §4
[14] = Plasma clearance in Sprague-Dawley rat at 5 mg/kg, iv measured up to 240 mins post dose by LC-MS/MS analysis; type: ADME, organism-based; summary of the method: as §3

Structure (SMILES)	half-life [1] [h]	Ki [2] [µM]	Ki [3] [µM]	Ki [4] [µM]	Ki [5] [µM]	Ki [6] [µM]	Ki [7] [µM]	Ki [8] [µM]	half-life [9] [h]	Vd [10] [L/kg]	half-life at 1 µM [11] [h]	half-life at 4 µM [12] [h]	half-life at 4 µM [13] [h]	clearance [14] [mL/min/kg]
CC[C@H](C)[C@@H]1NC(=O)[C@H](CC(=O)O)NC(=O)[C@@H]2CCCN2C(=O)[C@H](Cc2ccc(O)cc2)NC(=O)[C@H](Cc2ccc(O)cc2)NC(=O)[C@H](C(C)C)NC(=O)[C@@H]2CSCc3cc(cc(c3)CSC[C@@H](C(=O)N[C@@H](C)C(=O)N(C)CC(=O)N(C)CC(=O)N(C)CC(=O)N[C@H](CCCNC(=N)N)C(=O)N[C@H](CCCNC(=N)N)C(=O)O)NC1=O)CSC[C@H](NC(C)=O)C(=O)N[C@@H](CO)C(=O)N[C@@H](Cc1ccccc1)C(=O)N1CCC1C(=O)N[C@@H](Cc1ccc(O)cc1)C(=O)N[C@@H](CCCCNC(=N)N)C(=O)N2 (some centres not stated)	22	> 50	23	15	> 50	> 50	10	> 50	–	–	–	–	–	–
CC(=O)N[C@H]1CSCc2cc3cc(c2)CSC[C@H](NC(=O)[C@H](CCCCNC(=N)N)NC(=O)[C@H](Cc2ccc(O)cc2)NC(=O)[C@@H]2CCN2C(=O)[C@H](Cc2ccccc2)NC(=O)[C@H](CO)NC1=O)C(=O)N[C@@H](C)CN[C@@H](Cc1cnc[nH]1)C(=O)N[C@@H](CCC(N)=O)C(=O)N[C@@H](CC(=O)O)C(=O)N[C@@H](CC(C)C)C(=O)N[C@H](C(=O)O)CSC3	39	> 50	–	50	> 50	–	10	–	0.8	0.44	> 24	> 24	> 24	6.2
CC(=O)N[C@H]1CSCc2cc3cc(c2)CSC[C@H](C(=O)N[C@@H](C)C(=O)N(C)CC(=O)N(C)CC(=O)N(C)CC(=O)N[C@H](CCCNC(=N)N)C(=O)N[C@H](CCCNC(=N)N)C(=O)O)NC(=O)[C@H](CC(C)C)NC(=O)[C@@H]2CCCN2C(=O)[C@H](C)NC(=O)[C@H](CC(=O)O)NC(=O)[C@H](Cc2c[nH]c4ccccc24)NC(=O)[C@@H]2CCCN2C(=O)[C@H](CSC3)NC(=O)[C@H](Cc2c[nH]c3ccccc23)NC(=O)[C@@H]2CCCN2C(=O)[C@H](CC(N)=O)NC(=O)[C@H](Cc2c[nH]c3ccccc23)NC(=O)[C@H]([C@@H](C)O)NC(=O)[C@H](CC(N)=O)NC1=O	–	> 50	> 50	40	> 50	> 50	> 50	> 50	1.3	0.93	> 24	> 24	> 24	8.2
